Experimental data published in ChEMBL document CHEMBL2086388, “Antihyperglycemic effect of syringaldehyde in streptozotocin-induced diabetic rats” (2012).
Activity calls are given as the source filed them. The calls are words filed in the database; no cut-off is given here.

Experiments:
Rattus norvegicus [1] = test: Antihyperglycemic activity in STZ-induced diabetic rats assessed as reduction in plasma glucose levels at 100 mg/kg, po; format: functional
Rattus norvegicus [2] = test: Antihyperglycemic activity in Wistar rats assessed as reduction in plasma glucose levels at 7.2 mg/kg, iv administered 30 mins prior to glucose challenge measured after 5 mins; format: functional, organism-based; parameters: dose 7.2 mg/kg
Summary of the method: (§1)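 IV glucose challenge in pentobarbital-anesthetized (30 mg/kg ip) Wistar rats. Compound 7.2 mg/kg or saline injected into the tail vein; 30 min later the 0-min sample was drawn. Glucose 60.0 mg/kg then given via the femoral vein. Tail-vein plasma glucose measured at 5–120 min and compared with the vehicle group at each time. n=8.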

Rattus norvegicus [3] = test: Antihyperglycemic activity in STZ-induced diabetic Wistar rats assessed as reduction in plasma glucose levels at 1.8 mg/kg, iv administered as bolus dose measured after 60 mins; format: functional; parameters: scale not given: the % may be the effect or the level left
Summary of the method: (§2)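 Fasted rats made diabetic with STZ 60 mg/kg iv (plasma glucose ≥20 mmol/L plus polyuria) and used 2 weeks later. Compound dissolved in normal saline and given as an iv bolus over 1.8–7.2 mg/kg; controls got saline. Tail-vein plasma glucose measured at 60 min under pentobarbital 30 mg/kg ip. Activity = [(Gi−Gt)/Gi]×100%. n=8.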

Rattus norvegicus [4] = test: Antihyperglycemic activity in Wistar rats assessed as reduction in plasma glucose levels at 7.2 mg/kg, iv administered 30 mins prior to glucose challenge measured after 30 mins; format: functional, organism-based; parameters: dose 7.2 mg/kg; summary of the method: as §1
L6 = test: Induction of glucose uptake in rat L6 cells after 60 mins by 2-NBDG fluorescence assay; format: functional, cell-based
Summary of the method: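 Rat L6 cells grown 48 h, trypsinized, 1×10^6 cells/mL. Cells incubated in PBS with 0.2 mM 2-NBDG plus compound or vehicle, 37 °C, 60 min in the dark. Then washed three times with cold PBS. Fluorescence read at ex 488/em 520 nm. Eight experiments per group, means ± SEM.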

Rattus norvegicus [5] = test: Antihyperglycemic activity in STZ-induced diabetic Wistar rats assessed as reduction in plasma glucose levels at 7.2 mg/kg, iv administered as bolus dose measured after 60 mins; format: functional; conditions: 1 h; summary of the method: as §2
Rattus norvegicus [6] = test: Antidiabetic activity in STZ-induced diabetic Wistar rats assessed as increase in response to exogenous insulin at 7.2 mg/kg, iv tid for 3 days; format: functional, organism-based; parameters: dose 7.2 mg/kg
Summary of the method: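 STZ-diabetic rats (STZ 60 mg/kg iv, glucose ≥20 mmol/L, used 2 weeks later) first given long-acting human insulin 1 IU/kg once daily. Compound or saline then given iv three times daily for 3 days. Challenge was short-acting human insulin iv 0.1–1.0 IU/kg. Femoral-vein blood taken at 30 min for plasma glucose. n=8 per group, means ± SE.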

Rattus norvegicus [7] = test: Antihyperglycemic activity in Wistar rats assessed as reduction in plasma glucose levels at 7.2 mg/kg, iv administered 30 mins prior to glucose challenge measured after 120 mins; format: functional, organism-based; parameters: dose 7.2 mg/kg; summary of the method: as §1
Rattus norvegicus [8] = test: Antihyperglycemic activity in iv dosed STZ-induced diabetic Wistar rats assessed as reduction in plasma glucose levels administered as bolus dose measured after 60 mins; format: functional, organism-based; summary of the method: as §2
Rattus norvegicus [9] = test: Antihyperglycemic activity in Wistar rats assessed as reduction in plasma glucose levels at 7.2 mg/kg, iv administered as bolus dose measured after 60 mins; format: functional; parameters: scale not given: the % may be the effect or the level left
Summary of the method: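 Normal fasted Wistar rats, n=8. Compound in saline given iv at 7.2 mg/kg. Tail-vein plasma glucose taken under pentobarbital anesthesia. Lowering expressed as percent decrease from the initial glucose value.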

Compound | Emax at 100 mg/kg (Rattus norvegicus [1]) | Activity (Rattus norvegicus [2]) | Activity (Rattus norvegicus [3]) | Activity (Rattus norvegicus [4]) | Activity (L6) | Emax at 7.2 mg/kg (Rattus norvegicus [5]) | Activity (Rattus norvegicus [6]) | Activity (Rattus norvegicus [7]) | Activity (Rattus norvegicus [8]) | Activity (Rattus norvegicus [9])
CN(C)C(=N)NC(=N)N [METFORMIN] | 32% |  |  |  |  |  |  |  |  | 
COc1cc(C=O)cc(OC)c1O [SYRINGALDEHYDE] |  | Active | 11.08% | Active | Dose-dependent effect | 31.3% | Active | inactive | Dose-dependent effect | 25.93%
